# Assay outcomes from PubChem.
# Most compounds without a hit are left out; they make up all but 2.1% or so of the library.
# VIM-2 inh – inhibitors of Pseudomonas aeruginosa VIM-2 metallo-beta-lactamase | AID 1527 | inhibition, % at 5.6 µM | hit rate 0.89% among 290,000 | purified VIM-2, nitrocefin hydrolysis, epi-absorbance fluorescence;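 active = inhibition above the mean of all tested compounds plus 3 SD, cutoff set per screening run, cut at about 7.5% in these data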;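 note: red hydrolysis product quenches plate fluorescence so inhibitors raise well fluorescence; 0% = enzyme with DMSO and 100% = DMSO without enzyme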
# MsrA act – activators of bovine methionine sulfoxide reductase A. activation, % at 10.6 µM. hit rate 0.3% among 360,000. purified bovine MsrA, absorbance read-out; in the data active = activation above about 7.5%;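 note: 0% = vehicle and 100% = reference activator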
# IMP-1 inh – blocks Pseudomonas aeruginosa IMP-1 metallo-beta-lactamase | inhibition, % at 5.6 µM | hit rate 0.45% among 290,000 | AID 1556 | purified IMP-1, nitrocefin hydrolysis, epi-absorbance fluorescence;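 active = inhibition above the mean plus 3 SD of all compounds in the same screening run, cut at about 4.5% in these data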;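 note: 0% = IMP-1 with DMSO and 100% = DMSO wells lacking enzyme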
#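 Assay system: purified recombinant IMP-1 beta-lactamase. Input: IMP-1 0.2 nM before substrate addition. Buffer or medium: Zinc- and detergent-supplemented HEPES buffer, pH 7.1. Schedule: 25 °C, 15 min preincubation, 25 min reaction. Signal: Epi-absorbance fluorescence, 480 nm excitation, 530 nm emission. Evaluation: percent inhibition from optical density relative to buffer-blank wells.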
# MsrA inhibitor – bovine MsrA inhibition | AID 651718 | inhibition, % at 15.5 µM | purified bovine MsrA, absorbance read-out | hit rate 0.75% among 360,000;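 note: 0% = vehicle wells with enzyme and 100% = reference inhibitor wells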
# PKA-R1A act – PKA-R1A complex activation | hit rate 0.083% among 340,000 | PKA-R1A dissociation, Cy5-IP20 fluorescence polarization; scaled: DMSO 0%, 113 µM cGMP 100% | AID 504707 | activation, % at 11.4 µM;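 active = percent activation above the mean of all tested compounds plus 3 SD, cut at about 19% in these data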;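 note: higher means more PKAc released from R1A so a rise in polarization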
# PKA-R2B act – PKA-R2B complex activation; AID 504700; hit rate 0.079% among 340,000; activation, % at 11.4 µM; PKA-R2B holoenzyme dissociation, Cy5-IP20 fluorescence polarization; R2B truncated from residue 108, S112A mutant; 0% DMSO only, 100% 113 µM cGMP; P22694+P31323;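 active = activation above a cutoff set at the mean over all compounds plus 3 SD, cut at about 18% in these data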;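 note: higher means more holoenzyme dissociation and a rise in polarization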
# Target sequence (P31323 whole entry, looked up, other chains not shown, the tested form may be a part): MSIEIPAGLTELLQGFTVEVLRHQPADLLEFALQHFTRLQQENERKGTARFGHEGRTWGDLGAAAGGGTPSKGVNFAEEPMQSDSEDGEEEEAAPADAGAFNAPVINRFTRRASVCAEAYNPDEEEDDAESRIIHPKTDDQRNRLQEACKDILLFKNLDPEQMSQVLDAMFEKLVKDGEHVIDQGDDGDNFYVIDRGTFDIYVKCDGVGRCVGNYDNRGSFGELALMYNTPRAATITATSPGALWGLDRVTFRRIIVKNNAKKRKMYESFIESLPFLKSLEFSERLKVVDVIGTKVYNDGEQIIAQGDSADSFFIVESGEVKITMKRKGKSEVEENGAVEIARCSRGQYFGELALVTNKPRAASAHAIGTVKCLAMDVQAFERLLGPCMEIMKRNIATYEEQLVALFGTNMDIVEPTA
# MsrA conf – confirmation of bovine MsrA inhibitors. shares compounds with MsrA inhibitor. purified bovine MsrA, absorbance read-out. inhibition, % at 15.5 µM. hit rate 41% among 2,300;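 note: coupled to thioredoxin reductase with NADPH and selenocystamine and DMSO as substrate; 0% = vehicle only and 100% = full effect of reference inhibitor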
# Numbers without * were called inactive; / = no result given. Cut-off read from the data, not from the text of the source, unless noted: active = inhibition above about 4.5%; inactive = the rest.
SMILES,VIM-2 inh,MsrA act,IMP-1 inh,MsrA inhibitor,PKA-R1A act,PKA-R2B act,MsrA conf
O=C(NCc1ccccc1)Nc1cccn(Cc2ccc(Cl)cc2)c1=O,-1,-6,-2,0,1,-17,/
N#Cc1c(NCCCO)nc(-c2ccco2)c2c1CCCC2,1,-15,-1,9.5*,-6,-2,7.6*
Cc1ccc(NC(=O)CN2C(=O)NC(C)(CC(C)C)C2=O)cc1F (stereo unspecified),/,-3,/,0,-10,-11,/
Cc1ccccc1-c1ccc2c(c1)[C@@H]1C[C@H](N(C)C(=O)Nc3ccccc3)[C@H]([C@H](C)O)CN1CC2,/,/,/,1,/,/,/
CCCc1[nH]c2ccc(C(=O)OC)cc2c1CCC,0,-10,-2,0,-2,-9,/
Cc1ccc2nc(-c3ccc(C#N)cc3)c(Cc3cccc(F)c3)n2c1,/,/,/,0,/,/,/
CCCS(=O)(=O)NC(=O)C1(C)CCN(C(=O)Cc2ccc3ccccc3c2)C1 (stereo unspecified),/,-3,/,1,/,/,/
CC(C)OCCCNC(=O)C(=O)N/N=C/c1ccc(OCc2ccccc2)cc1,-2,-12,-3,1,/,/,/
CC(C)C[C@@H]1COc2cccc(NC3CC3)c2S(=O)(=O)N1,/,/,/,1,/,/,/
O=C(c1cnc2sccn2c1=O)N1CCc2ccccc2C1,-1,-4,-3,4.8*,-2,-1,4
COc1ccc(C2CC(=O)Nc3cc(OC)c(OC)cc32)cc1 (stereo unspecified),/,-3,/,0,3,-8,/
CSC(=Cc1ccc(C(=O)c2ccc(C)cc2)n1C)S(C)=O (stereo unspecified),/,/,/,5.0*,/,/,3
COc1ccc(C(=O)NCC(=O)N/N=C/C(C)=C/c2ccco2)cc1OC,-4,-13,-1,6.6*,3,-4,4
O=C(C(=O)c1ccc(O)c(O)c1)c1ccc(O)c(O)c1,/,0,/,7.6*,-6,-3,8.3*
C=CCNC(=O)c1onc(CSc2ccccc2)c1C(=O)NCC=C,/,-3,/,0,-1,4,/
C[C@@H]1CN([C@@H](C)CO)C(=O)CCCn2nncc2CO[C@H]1CN(C)S(=O)(=O)c1ccccc1C#N,/,-5,/,-1,-2,-9,/
COc1ccc(Sc2cccc(Cl)c2)c(C(=O)O)c1,/,/,/,0,/,/,/
CCn1c2ccccc2c2nnc(SCc3ccccc3)nc21,-2,-1,-2,1,-14,-8,/
CCC1CCCCN1CCCNC(=O)c1c(O)nc2ccccn2c1=O (stereo unspecified),-1,-1,-4,1,10,0,/
COc1ccccc1/C=C/C=C1N=C(/C=C/c2ccc(Cl)cc2)OC/1=O,-3,-4,-4,2,-10,-1,/
CC(=O)Nc1ccc(NC(=O)c2ccccc2Nc2ccccc2)cc1,-3,-1,-1,-1,1,-3,/
Nc1ncc([N+](=O)[O-])cc1Br,-3,-11,-4,5.4*,-20,-8,2
CCNC(=S)N/N=C(\C)c1cc2ccccc2o1,-4,-11,-2,5.6*,-2,-9,6.3*
CN(C)c1ccc(/C=N/NC(=O)c2ccccc2Cl)cc1,-7,-3,-1,6.3*,-4,4,5.0*
O=S1(=O)N=C(N/N=C/C=C/c2ccccc2)c2ccccc21,-2,-8,-1,6.8*,-2,-5,6.2*
SMILES,VIM-2 inh,MsrA act,IMP-1 inh,MsrA inhibitor,PKA-R1A act,PKA-R2B act,MsrA conf
O=C1C(=O)N(CCCn2ccnc2)C(c2ccc(Cl)cc2)/C1=C(\O)c1ccc2c(c1)OCCO2 (stereo unspecified),-1,-5,-3,9.1*,-4,5,1
O=C(N/N=C/c1ccnc2ccccc12)c1ccccc1O,0,-1,-2,5.6*,-3,-5,4
COc1ccc(/C=C(\C#N)C(=O)N2COCC2(C)C)cc1,-1,-2,-1,5.1*,1,14,3
O=C(O)CSc1nc2sc3c(c2c(=O)n1-c1ccccc1)CCC3,-1,-5,-3,5.0*,0,1,1
Cc1cc(-c2[nH]nc3c2C(c2ccsc2)C(C#N)=C(N)O3)c(C)s1 (stereo unspecified),-2,-12,-1,0,-13,-11,/
COC(=O)c1ccc(-c2ccc(/C=N/NC(=O)Cc3nnc(N)s3)o2)cc1,-3,1,-3,4.8*,3,-8,4
COc1ccc2nc(Nc3nc4cc5c(cc4s3)OCO5)sc2c1,-4,-7,-3,4.8*,7,1,3
Oc1[nH]c2ccccc2c1C=NCC1CCCO1 (stereo unspecified),-2,-8,-4,6.0*,5,-1,3
CN(C)c1ccc(/C=N/NC(=O)c2nonc2N)cc1[N+](=O)[O-],-6,-5,-2,4.9*,-5,-8,4
CCCCN(C)C(=O)c1sc(=O)n(Cc2ccc(Cl)c(Cl)c2)c1C,/,-8,/,0,/,/,/
O=C(NCc1ccco1)c1cc2cc3ccc(Cl)cc3nc2o1,-2,-3,-3,0,-4,7,/
Cc1cccc(C)c1-n1nnnc1C1(C)CCC(=O)N1c1ccc(N2CCOCC2)cc1 (stereo unspecified),/,-5,/,1,/,/,/
COC(=O)CNC(=O)c1ccc(=O)oc1,-1,-7,-1,5.8*,2,15,5.3*
Cc1cc([N+](=O)[O-])ccc1P(=O)(O)c1ccc([N+](=O)[O-])cc1C,/,-2,/,1,1,-1,/
CCOC(=O)/C(C#N)=C/Nc1ccsc1C(C)=O,0,-8,-3,14*,0,-5,7.2*
CCOc1ccc(Oc2ccccc2NC(=O)CN2C(=O)NC3(CCCC3)C2=O)cc1,/,0,/,1,-5,-11,/
Cc1cc(C)cc(NC(=O)CN2C(=O)C3CC=CCC3C2=O)c1 (stereo unspecified),/,3,/,0,3,6,/
BrC(=C\c1ccccc1)/C=N/Nc1nc(N2CCOCC2)nc(N2CCOCC2)n1,-4,-13,-2,5.3*,2,-13,4.8*
CC(=O)C1=C(O)C(=O)N(c2cc(C(C)(C)C)on2)C1c1ccc(Br)cc1 (stereo unspecified),2,1,1,4.9*,-7,-5,2
S=C1NC2(CCCC2)Nc2ccccc21,-5,-15,-4,9.1*,1,-4,8.7*
CCOC(=O)c1c(N)sc2c1CCC(CC)C2 (stereo unspecified),-4,-4,-3,0,-9,-10,/
Cc1c(Nc2nc3ccccc3n3cnnc23)cccc1[N+](=O)[O-],-1,-3,-3,0,-9,-10,/
O=C(N/N=C/c1ccc(O)c(O)c1)c1ccc(-n2cnnn2)cc1,/,-3,/,4.8*,-5,-10,4.6*
